Data as given in ChEMBL document CHEMBL1153849, “Synthesis and biological evaluation of benzenesulfonamide-substituted 4-(6-alkylpyridin-2-yl)-5-(quinoxalin-6-yl)imidazoles as transforming growth factor-beta type 1 receptor kinase inhibitors” (Eur J Med Chem, 2009).

Tests used:
[1] = target: Mitogen-activated protein kinase 14 (Homo sapiens) (UniProt Q16539); test: Inhibition of p38alpha MAP kinase at 10 uM; parameters: scale not given: the % may be the effect or the level left
How it was run: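 Radiometric coupled assay. [γ-³²P]ATP and MAPKAP kinase-2 substrate then added, 10 min at 30 °C. Mixture spotted onto P81 phosphocellulose paper, washed with 0.75% phosphoric acid, bound radioactivity counted by liquid scintillation.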

[2] = target: T1, TGF-beta receptor type-1 (Homo sapiens) (UniProt P36897); test: Inhibition of human ALK5 activity in human HaCaT cells assessed as ARE-luciferase reporter activity; format: cell-based; conditions: in the assay text read “p3TP-luciferase” for “ARE-luciferase”
T1 sequence (whole entry): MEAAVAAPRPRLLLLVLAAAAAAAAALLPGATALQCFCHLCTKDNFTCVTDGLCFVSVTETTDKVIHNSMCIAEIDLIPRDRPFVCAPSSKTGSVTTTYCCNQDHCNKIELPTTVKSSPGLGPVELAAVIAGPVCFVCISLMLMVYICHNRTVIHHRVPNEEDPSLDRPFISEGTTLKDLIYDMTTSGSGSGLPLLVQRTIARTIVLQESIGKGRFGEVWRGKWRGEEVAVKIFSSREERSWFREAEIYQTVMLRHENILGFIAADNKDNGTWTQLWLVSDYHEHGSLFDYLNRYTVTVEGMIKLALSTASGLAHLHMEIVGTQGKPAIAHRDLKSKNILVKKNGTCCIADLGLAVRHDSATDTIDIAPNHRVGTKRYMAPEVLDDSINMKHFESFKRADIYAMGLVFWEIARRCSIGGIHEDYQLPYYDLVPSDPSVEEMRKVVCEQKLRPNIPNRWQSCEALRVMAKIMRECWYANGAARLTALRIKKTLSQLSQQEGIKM
How it was run: (§1)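 HaCaT cells seeded at 5 × 10⁴ per well; next day (about 90% confluent) transiently co-transfected with p3TP-Luc or ARE-Luc reporter plus β-galactosidase by lipofection. Inhibitors added 24 h post-transfection, 2 h before stimulation with 5 ng/mL TGF-β for 18–24 h. Luminescence of lysates read. Mean ± SD of three independent experiments run in triplicate, relative to DMSO vehicle control.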

[3] = target: T1, TGF-beta receptor type-1 (Homo sapiens); test: Inhibition of human ALK5 activity in human HaCaT cells assessed as p3TP-luciferase reporter activity; format: cell-based; how it was run: as §1

Sequence of Mitogen-activated protein kinase 14 (Homo sapiens) (Q16539 whole entry): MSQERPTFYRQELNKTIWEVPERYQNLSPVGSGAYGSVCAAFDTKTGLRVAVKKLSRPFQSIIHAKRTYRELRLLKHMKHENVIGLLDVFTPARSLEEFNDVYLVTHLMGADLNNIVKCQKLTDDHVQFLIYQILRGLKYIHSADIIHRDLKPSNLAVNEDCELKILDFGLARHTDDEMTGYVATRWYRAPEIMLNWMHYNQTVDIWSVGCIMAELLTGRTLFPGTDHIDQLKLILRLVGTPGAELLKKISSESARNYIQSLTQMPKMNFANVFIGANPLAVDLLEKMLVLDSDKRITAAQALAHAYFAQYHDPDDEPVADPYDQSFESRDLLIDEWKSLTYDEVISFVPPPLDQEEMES

| Activity [1] | Activity [2] | Activity [3] | SMILES |
| --- | --- | --- | --- |
| 95% |  |  | NS(=O)(=O)c1ccc(Cc2nc(-c3ccc4nccnc4c3)c(-c3ccccn3)[nH]2)cc1 |
| 92% | Dose-dependent effect | Dose-dependent effect | CCc1cccc(-c2[nH]c(Cc3ccc(S(N)(=O)=O)cc3)nc2-c2ccc3nccnc3c2)n1 |
| 105% |  |  | CC(C)c1cccc(-c2[nH]c(CCc3ccc(S(N)(=O)=O)cc3)nc2-c2ccc3nccnc3c2)n1 |
| 49% |  |  | NC(=O)c1ccc(-c2nc(-c3ccccn3)c(-c3ccc4c(c3)OCO4)[nH]2)cc1 |
| 97% |  |  | CCCCc1cccc(-c2[nH]c(CCc3ccc(S(N)(=O)=O)cc3)nc2-c2ccc3nccnc3c2)n1 |
| 104% |  |  | CCCCc1cccc(-c2[nH]c(Cc3ccc(S(N)(=O)=O)cc3)nc2-c2ccc3nccnc3c2)n1 |
| 89% | Dose-dependent effect | Dose-dependent effect | Cc1cccc(-c2[nH]c(Cc3ccc(S(N)(=O)=O)cc3)nc2-c2ccc3nccnc3c2)n1 |
| 97% |  |  | NS(=O)(=O)c1ccc(CCc2nc(-c3ccc4nccnc4c3)c(-c3ccccn3)[nH]2)cc1 |
| 91% |  |  | Cc1cccc(-c2[nH]c(CCc3ccc(S(N)(=O)=O)cc3)nc2-c2ccc3nccnc3c2)n1 |
| 105% |  |  | CCCc1cccc(-c2[nH]c(Cc3ccc(S(N)(=O)=O)cc3)nc2-c2ccc3nccnc3c2)n1 |
| 98% |  |  | CC(C)c1cccc(-c2[nH]c(Cc3ccc(S(N)(=O)=O)cc3)nc2-c2ccc3nccnc3c2)n1 |
| 103% |  |  | CCCc1cccc(-c2[nH]c(CCc3ccc(S(N)(=O)=O)cc3)nc2-c2ccc3nccnc3c2)n1 |
| 96% |  |  | CCc1cccc(-c2[nH]c(CCc3ccc(S(N)(=O)=O)cc3)nc2-c2ccc3nccnc3c2)n1 |
